From ChEMBL document CHEMBL2311331, “Selective and potent adenosine A3 receptor antagonists by methoxyaryl substitution on the N-(2,6-diarylpyrimidin-4-yl)acetamide scaffold” (Eur J Med Chem, 2013)

Tests used:
[1] = target: T1, Adenosine receptor A2b (Homo sapiens) (UniProt P29275); experiment: Displacement of [3H]DPCPX from human adenosine A2B receptor expressed in HEK-293 cells at 1 uM; assay type: cell-based; conditions: HEK293
T1 sequence (whole entry): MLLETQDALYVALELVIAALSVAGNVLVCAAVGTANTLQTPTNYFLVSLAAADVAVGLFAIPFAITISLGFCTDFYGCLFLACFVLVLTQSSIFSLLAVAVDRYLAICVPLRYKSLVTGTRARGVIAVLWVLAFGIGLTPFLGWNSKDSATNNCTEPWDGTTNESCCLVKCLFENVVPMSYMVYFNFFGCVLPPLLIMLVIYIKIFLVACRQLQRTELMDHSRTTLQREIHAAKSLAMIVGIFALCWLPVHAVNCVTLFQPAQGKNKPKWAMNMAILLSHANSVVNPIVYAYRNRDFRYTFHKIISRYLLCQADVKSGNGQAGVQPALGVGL
Method in brief: (§1)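 Specific radioligand binding measured in the presence of a single test concentration, 1 µM, at each receptor/cell system (A1 CHO with [3H]DPCPX; A2A HeLa with triazolotriazine phenol tracer; A2B HEK-293 with [3H]DPCPX; A3 HeLa with [3H]NECA). Reported as percent displacement of specific binding, n = 2.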

Adenosine receptor A2a [2] = target: T2, Adenosine receptor A2a (Homo sapiens, UniProt P29274); experiment: Displacement of [3H]4-(2-[7-Amino-2-(2-furyl) [1,2,4]triazolo[2,3-alpha] [1,3,5]triazin-5-ylamino]ethyl)phenol from human adenosine A2A receptor expressed in human HeLa cells at 1 uM; assay type: cell-based; method in brief: as §1
[3] = target: T3, Adenosine receptor A1 (Homo sapiens) (UniProt P30542); experiment: Displacement of [3H]DPCPX from human adenosine A1 receptor expressed in CHO cells at 1 uM; assay type: cell-based; method in brief: as §1
T3 sequence (whole entry): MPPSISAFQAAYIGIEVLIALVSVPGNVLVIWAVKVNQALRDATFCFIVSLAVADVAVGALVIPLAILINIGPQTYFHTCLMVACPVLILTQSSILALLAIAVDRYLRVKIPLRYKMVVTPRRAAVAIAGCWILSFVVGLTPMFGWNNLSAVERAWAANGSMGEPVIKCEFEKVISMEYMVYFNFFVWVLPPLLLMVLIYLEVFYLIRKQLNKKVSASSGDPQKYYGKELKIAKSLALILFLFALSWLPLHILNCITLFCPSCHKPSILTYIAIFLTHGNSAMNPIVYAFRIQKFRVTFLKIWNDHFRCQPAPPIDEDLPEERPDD

Adenosine receptor A2b = target: T4, Adenosine receptor A2b (Homo sapiens, UniProt P29275); experiment: Displacement of [3H]DPCPX from human adenosine A2B receptor expressed in HEK-293 cells; assay type: cell-based, HEK293
T4 sequence (P29275 whole entry): T1 sequence (whole entry)

Adenosine receptor A2a [4] = target: T2, Adenosine receptor A2a; experiment: Displacement of [3H]4-(2-[7-Amino-2-(2-furyl) [1,2,4]triazolo[2,3-alpha] [1,3,5]triazin-5-ylamino]ethyl)phenol from human adenosine A2A receptor expressed in human HeLa cells; assay type: cell-based
Adenosine receptor A3 = target: T5, Adenosine receptor A3 (Homo sapiens, UniProt P0DMS8); experiment: Displacement of [3H]NECA from human adenosine A3 receptor expressed in human HeLa cells; assay type: cell-based
T5 sequence (P0DMS8 whole entry): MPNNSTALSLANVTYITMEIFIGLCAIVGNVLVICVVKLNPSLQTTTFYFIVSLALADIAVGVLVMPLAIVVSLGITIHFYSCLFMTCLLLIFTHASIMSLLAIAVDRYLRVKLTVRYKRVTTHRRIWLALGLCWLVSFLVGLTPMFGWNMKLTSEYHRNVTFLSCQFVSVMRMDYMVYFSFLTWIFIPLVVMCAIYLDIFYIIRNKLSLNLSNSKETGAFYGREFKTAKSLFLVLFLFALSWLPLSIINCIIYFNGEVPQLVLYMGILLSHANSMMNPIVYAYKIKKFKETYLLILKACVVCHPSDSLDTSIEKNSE

[5] = target: T6, Adenosine receptor A3 (Homo sapiens) (UniProt P0DMS8); experiment: Displacement of [3H]NECA from human adenosine A3 receptor expressed in human HeLa cells at 1 uM; assay type: cell-based; method in brief: as §1
T6 sequence (whole entry): T5 sequence (P0DMS8 whole entry)

Adenosine receptor A1 = target: T7, Adenosine receptor A1 (Homo sapiens, UniProt P30542); experiment: Displacement of [3H]DPCPX from human adenosine A1 receptor expressed in CHO cells; assay type: cell-based
T7 sequence (P30542 whole entry): T3 sequence (whole entry)

T2 sequence (P29274 whole entry): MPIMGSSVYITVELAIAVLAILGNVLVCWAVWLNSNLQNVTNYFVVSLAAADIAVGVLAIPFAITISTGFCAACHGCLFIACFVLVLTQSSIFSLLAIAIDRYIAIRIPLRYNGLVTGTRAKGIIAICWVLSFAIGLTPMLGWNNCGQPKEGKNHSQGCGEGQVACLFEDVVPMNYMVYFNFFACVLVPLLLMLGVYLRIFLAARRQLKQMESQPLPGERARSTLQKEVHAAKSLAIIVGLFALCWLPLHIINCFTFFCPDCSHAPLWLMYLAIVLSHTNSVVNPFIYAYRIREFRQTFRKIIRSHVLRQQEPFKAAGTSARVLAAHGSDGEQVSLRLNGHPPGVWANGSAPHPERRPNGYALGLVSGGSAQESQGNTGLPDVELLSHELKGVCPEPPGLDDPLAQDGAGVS

| SMILES | inhibition [1] | inhibition (Adenosine receptor A2a [2]) | inhibition [3] | Ki (Adenosine receptor A2b) | Ki (Adenosine receptor A2a [4]) | Ki (Adenosine receptor A3) | inhibition [5] | Ki (Adenosine receptor A1) |
| --- | --- | --- | --- | --- | --- | --- | --- | --- |
| COc1ccc(-c2cc(NC(C)=O)nc(-c3ccc(OC)cc3)n2)cc1 | 2% | 4% | 2% |  |  |  |  |  |
| COc1cccc(OC)c1-c1cc(NC(C)=O)nc(-c2c(OC)cccc2OC)n1 | 3% | 1% | 4% |  |  |  | 4% |  |
| CCOc1ccc(-c2cc(NC(C)=O)nc(-c3ccc(OCC)cc3)n2)cc1 | 1% | 2% | 12% |  |  | 40.2 nM |  |  |
| COc1cccc(-c2cc(NC(C)=O)nc(-c3cccc(OC)c3)n2)c1 |  |  |  | 67.5 nM | 49.4 nM | 2.8 nM |  | 22.6 nM |
| CC(=O)Nc1cc(-c2ccc3c(c2)OCO3)nc(-c2ccc3c(c2)OCO3)n1 | 6% |  |  |  |  |  |  | 17 nM |
| CC(=O)Nc1cc(-c2ccc(OC(F)(F)F)cc2)nc(-c2ccc(OC(F)(F)F)cc2)n1 | 4% | 1% | 8% |  |  | 389 nM |  |  |

Further lines, results first:

| inhibition [1] | inhibition (Adenosine receptor A2a [2]) | inhibition [3] | Ki (Adenosine receptor A2b) | Ki (Adenosine receptor A2a [4]) | Ki (Adenosine receptor A3) | inhibition [5] | Ki (Adenosine receptor A1) | SMILES |
| --- | --- | --- | --- | --- | --- | --- | --- | --- |
| 22% |  |  |  |  |  |  |  | CC(=O)Nc1cc(-c2ccccc2)nc(-c2ccccc2)n1 |
|  |  | 10% | 494 nM | 375 nM | 42.4 nM |  |  | COc1cccc(-c2cc(NC(C)=O)nc(-c3cccc(OC)c3OC)n2)c1OC |
| 1% | 1% | 14% |  |  | 26.1 nM |  |  | COc1cc(-c2cc(NC(C)=O)nc(-c3cc(OC)c(OC)c(OC)c3)n2)cc(OC)c1OC |
| 7% | 10% | 3% |  |  |  |  |  | COc1ccc(-c2cc(NC(C)=O)nc(-c3ccc(OC)cc3OC)n2)c(OC)c1 |
| 1% | 3% | 15% |  |  | 55 nM |  |  | COc1cc(OC)cc(-c2cc(NC(C)=O)nc(-c3cc(OC)cc(OC)c3)n2)c1 |
| 1% | 17% | 4% |  |  | 6.3 nM |  |  | COc1ccc(OC)c(-c2cc(NC(C)=O)nc(-c3cc(OC)ccc3OC)n2)c1 |
| 2% | 13% | 16% |  |  | 513 nM |  |  | COc1ccc(/C=C/c2cc(NC(C)=O)nc(/C=C/c3ccc(OC)cc3)n2)cc1 |
| 2% | 5% | 10% |  |  | 5.2 nM |  |  | COc1ccc(-c2cc(NC(C)=O)nc(-c3ccc(OC)c(OC)c3)n2)cc1OC |
| 7% | 15% | 4% |  |  |  |  |  | COc1ccccc1-c1cc(NC(C)=O)nc(-c2ccccc2OC)n1 |
